Reference: PubChem BioAssay AID493150 (Broad Institute, 2011)
Values joined by “and” are separate entries in the source; they are usually repeats but may differ in a detail not shown here. Equal values may be shown once. Inconclusive results are not listed. Active and inactive are the calls of the source.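 How the source made its calls: active means compound whose fitted half-maximal growth inhibition concentration stays within ten times its top tested dose in every replicate test; inconclusive means replicate tests disagree, or flat partial inhibition, or poor curve fit; inactive means every replicate test inactive, including wrong-direction or flat responses.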

Columns and labels:
[1] = test system: C. albicans CaCi-2 + fluconazole, Alamar Blue growth, 48 h; test: growth inhibition of fluconazole-resistant C. albicans, confirmation, CaCi-2 strain, Alamar Blue, dry powder, set 5 (AID 493150)
Procedure, shortened: (§1)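 Test system: clinical Candida albicans isolate CaCi-2, resistant to fluconazole; Medium: RPMI/MOPS defined medium; Times: 48 h humidified 37 °C exposure, 2 h room-temperature dye step; Measured by: Alamar Blue fluorescence, Ex 544/Em 590 nm.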

[2] = as above; conditions: C. albicans CaCi-2 (fluconazole-resistant clinical isolate) + fluconazole, Alamar Blue growth, 48 h
Procedure, shortened: as §1

Structure (SMILES)	AC50 [1]	activity change, negative = inhibition ([2]; at 12 µM (top of the series))	also measured
COC(=O)Cn1nc(-c2ccc(F)cc2)c2ccccc21	5.61 µM	–	–
COC(=O)Cn1nc(-c2ccc(C(F)(F)F)cc2)c2ccccc21	–	-0.629% (inactive)	–
COC(=O)Cn1nc(-c2ccccc2)c2ccc(OC)cc21	7.51 µM	–	–
COC(=O)Cn1nc(-c2ccccc2OC)c2ccccc21	6.22 µM	–	–
COC(=O)Cn1nc(-c2cncnc2)c2ccccc21	–	–	activity change, negative = inhibition ([2]; at 10 µM (top of the series)): -5.14% (inactive)
COC(=O)Cn1nc(-c2ccc(OC)cc2)c2ccccc21	4.22 µM	–	–
COC(=O)Cn1nc(-c2ccccc2)c2ccccc21	1.2 µM	–	–
COC(=O)Cn1nc(-c2ccccc2)c2cc(F)ccc21	4.63 µM	–	–
c1ccc(-c2nn(Cc3ncco3)c3ccccc23)cc1	–	1.86% (inactive)	–
CCOC(=O)Cn1nc(-c2ccccc2)c2ccccc21	–	4.8% (inactive)	–
COC(=O)Cn1nc(-c2ccccc2)c2ccc(F)cc21	5.1 µM	–	–
COC(=O)Cn1nc(-c2cccc(OC)c2)c2ccccc21	0.44 µM	–	–
COC(=O)Cn1nc(-c2ccccc2)c2cc(OC)ccc21	10.4 µM	–	–
COC(=O)CCn1nc(-c2ccccc2)c2ccccc21	–	1.2% (inactive)	–
COC(=O)Cn1c2ccccc2c2nc3n(c(=O)c21)CCS3	3.83 µM	–	–
O=C(Cn1nc(-c2ccccc2)c2ccccc21)Oc1ccccc1	–	-4.43% (inactive)	–
N#CCn1nc(-c2ccccc2)c2ccccc21	–	-18.5% (inactive)	–
COC(=O)Cn1nc(-c2cccc(C)c2)c2ccccc21	0.647 µM	–	–
O=C(Cn1c2ccccc2c2nc3n(c(=O)c21)CCS3)N1CCCC1	1.04 µM and 1.87 µM	–	–
COC(=O)Cn1nc(-c2ccccc2)c2ccc(C)cc21	3.14 µM	–	–
c1ccc(-c2nn(Cc3nn[nH]n3)c3ccccc23)cc1	–	-7.06% (inactive)	–
COCCn1nc(-c2ccccc2)c2ccccc21	–	-9.42% (inactive)	–
COC(=O)Cn1nc(-c2ccccc2)c2ccc(Cl)cc21	3.79 µM	–	–
CC(C)OC(=O)Cn1nc(-c2ccccc2)c2ccccc21	–	11.7% (inactive)	–
COC(=O)Cn1nc(-c2cccc(F)c2)c2ccccc21	1.41 µM	–	–
COC(=O)Cn1nc(-c2ccccc2)c2cc(C)ccc21	3.28 µM	–	–
CC(C)(C)OC(=O)Cn1nc(-c2ccccc2)c2ccccc21	–	17.1% (inactive)	–
COC(=O)Cn1nc(-c2ccccc2)c2ccc(C#N)cc21	–	-14.7% (inactive)	–
